In the library only some 1.9% were active in any assay of this set; here they are far more common.
procasp3 activ – activators of human procaspase-3 D3A mutant, primary screen, biochemical, absorbance, PC-3 D3A mutant, single concentration; recombinant procaspase-3 D3A, Ac-DEVD-pNA absorbance 405 nm; Caspase-3 (Homo sapiens), P42574; AID 463141, 2010; 0.11% of 330,000 active; activation, % at 8.5 µM;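 active means activation above the mean of all tested compounds plus 3 SD, cut at about 21% in these data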;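 further: 0% = DMSO alone and 100% = DMSO wells spiked with extra 5 µM PC-3 D3A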
Target sequence (P42574 whole entry D9A/D28A/D175A): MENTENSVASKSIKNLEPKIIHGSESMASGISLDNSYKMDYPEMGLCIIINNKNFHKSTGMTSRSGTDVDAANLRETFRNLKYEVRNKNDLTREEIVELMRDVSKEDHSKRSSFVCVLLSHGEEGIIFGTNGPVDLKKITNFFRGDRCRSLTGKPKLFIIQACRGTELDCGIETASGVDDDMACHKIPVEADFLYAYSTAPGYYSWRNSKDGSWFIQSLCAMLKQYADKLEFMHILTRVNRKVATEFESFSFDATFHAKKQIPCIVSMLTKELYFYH
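Evaluation: percent activation relative to control range; Material: Procaspase-3 D3A mutant, all three cleavage aspartates alanine; Compound: single dose, 8.5 µM nominal compound, 0.8% DMSO; Replication: one well per compound; Signal: absorbance at 405 nm, 0 and 120 min; Schedule: 1 h preincubation plus 2 h reaction at 25 °C.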
GAA850 FXN act – FXN promoter activators, primary screen, cell-based, luciferase luminescence, HEK293 lucGAA850. HEK293 lucGAA850 FXN promoter luciferase reporter, 24 h; percent of 10 µM SAHA response. activation, % at 6 µM. 0.56% of 360,000 active;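 active means activation above the average of all compounds screened plus 3 SD, cutoff fixed separately per campaign, cut at about 7.5% in these data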;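 further: 0% = DMSO wells and 100% = 10 µM SAHA wells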
Calb FLC – C. albicans growth inhibition with fluconazole, primary screen, CaCi-2 strain, Alamar Blue fluorescence | C. albicans CaCi-2 + fluconazole, 48 h | growth inhibition, % (test concentration not listed) | 0.57% of 300,000 active | AID 1979, 2009;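 active means growth inhibition above about 58% in most replicates, limit read from the data, passing the limit was not always enough; inconclusive means exactly half the replicates above a set limit; inactive means most replicates below a set limit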;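 further: all wells also contain fluconazole at 8 µg/ml as a sub-toxic cotreatment; 0% = median of DMSO wells and 100% = median of geldanamycin control wells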
Neddylation inh – inhibitors of cullin neddylation, primary screen, biochemical, TR-FRET, uHTS, NAE and Ubc12. AID 651699, 2012. 0.58% of 360,000 active. inhibition, % at 25 µM; in the data active means inhibition above about 36%
HIF activator – HIF pathway transcriptional activators, primary screen, cell-based, U2OS HRE-luciferase, luminescence; U2OS HRE-luciferase reporter; normalized: DMSO 0%, desferrioxamine 100%; activation, % at 7.5 µM (by protocol); 0.32% of 300,000 active; AID 1910, 2009;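 active means mean activation of at least 10% of the iron chelator positive control signal, with at least half of replicates also reaching 10%; inconclusive means mean and replicate majority disagree about reaching 10%; inactive means mean and most replicates under 10%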
proCasp7 act – procaspase-7 activators, primary screen, counter-screen for procaspase-3 activator project, biochemical, absorbance, HTS, human; Caspase-7 (Homo sapiens), P55210; recombinant procaspase-7, Ac-DEVD-pNA absorbance 405 nm; D23A/D198A/D206A triple mutant, cannot self-cleave; scale: DMSO 0, 5 µM enzyme 100; activation, % at 8.5 µM; 0.093% of 330,000 active; AID 463210, 2010;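 active means percent activation above the screen-wide mean plus 3 SD, cut at about 25% in these data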
Target sequence (P55210 whole entry D23A/D198A/D206A): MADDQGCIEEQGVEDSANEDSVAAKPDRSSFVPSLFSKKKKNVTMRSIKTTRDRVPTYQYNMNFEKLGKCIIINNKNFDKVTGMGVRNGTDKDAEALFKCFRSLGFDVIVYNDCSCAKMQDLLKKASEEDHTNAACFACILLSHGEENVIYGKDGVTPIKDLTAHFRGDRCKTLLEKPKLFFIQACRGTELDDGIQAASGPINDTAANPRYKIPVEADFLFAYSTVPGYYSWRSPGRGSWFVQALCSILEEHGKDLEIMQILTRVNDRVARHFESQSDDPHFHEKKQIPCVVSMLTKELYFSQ
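buffer or medium = Zinc-free HEPES/NaCl buffer, pH 7.4 | material = Procaspase-7 triple mutant (PC-7 D3A) | input = 2 µM procaspase-7 mutant as dispensed | signal = Epi-absorbance of released pNA at 405 nm, two timepoints | timing = 1 h preincubation, 2 h reaction | replicates = singlicate compound testing | evaluation = % activation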
GAA30 counter – GAA30 FXN promoter activators, confirmation, counter-screen for GAA850 frataxin promoter activator project, cell-based, luminescence, HEK293, lucGAA30, triplicate; activation, % at 6 µM; AID 588350, 2011; HEK293 lucGAA30 FXN promoter luciferase, 24 h; DMSO = 0%, 5 µM ipriflavone = 100%; shares compounds with GAA850 FXN act; 66% of 1,900 active;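 active means mean activation above the mean of solvent-only control wells plus 3 SD, cut at about 22% in these data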;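 further: counterscreen of GAA850 promoter hits where activity marks nonselective or luminescence artifacts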
FXN GAA850 conf – FXN GAA850 promoter activators in reporter cells, confirmation, cell-based, luminescence, HEK293 lucGAA850, triplicate. shares compounds with GAA850 FXN act. HEK293 lucGAA850 FXN promoter luciferase reporter, 24 h; 100% = activation by SAHA. activation, % at 6 µM. 86% of 1,900 active. AID 588351, 2011;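 active means mean activation above a set limit taken from the primary screen, cut at about 8% in these data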;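 further: 0% = DMSO wells and 100% = 10 µM SAHA wells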
An asterisk follows results filed as active.

CCC[C@H]1CC(=O)C=C(c2ccc(OC)cc2)ON1C(=O)OC(C)(C)C was read as GAA850 FXN act 0 and Neddylation inh 0.
Screening O=C1C=CC(O)C2(CO)OC12 (stereo not drawn) returned GAA850 FXN act 12*, Neddylation inh 3, GAA30 counter -1 and FXN GAA850 conf 12*.
For Cc1ccc(Nc2nc(N)c([N+](=O)[O-])c(NCc3ccco3)n2)cc1 the results were procasp3 activ -10, GAA850 FXN act 8.9*, Calb FLC 3, Neddylation inh -16, HIF activator 1, proCasp7 act -6, GAA30 counter 67* and FXN GAA850 conf 34*.
For Cc1ccc(N(C(=O)Cc2cccs2)C(C(=O)NC2CCCCC2)c2ccccn2)cc1C (stereo not drawn) the results were procasp3 activ 0, GAA850 FXN act 13*, Calb FLC -6, Neddylation inh -1, HIF activator 0, proCasp7 act -5, GAA30 counter 2 and FXN GAA850 conf 11*.
Screening Cc1ccc(/C=N/NC(=O)C2CC(=O)N(c3ccccc3)C2)s1 (stereo not drawn) returned procasp3 activ 5, GAA850 FXN act 0, Calb FLC 8, Neddylation inh -6, HIF activator 1 and proCasp7 act -8.
`CC1Sc2ccc(S(=O)(=O)CCC(=O)N3CCc4ccccc43)cc2NC1=O` (stereo not drawn) gave procasp3 activ 5, GAA850 FXN act 1, Calb FLC -5, Neddylation inh 4, HIF activator 0 and proCasp7 act 0.
`COc1cc2c(cc1OC)/C(=C/C(=O)c1ccccc1)NCC2` gave procasp3 activ 6, GAA850 FXN act 8.5*, Calb FLC -11, Neddylation inh -4, HIF activator 1, proCasp7 act 8, GAA30 counter 29* and FXN GAA850 conf 15*.
For Cc1ccc(NC(=S)N/N=C/c2c(C)[nH]c3ccccc23)cc1 the results were procasp3 activ 3, GAA850 FXN act 7.9*, Calb FLC inconclusive, Neddylation inh 5, HIF activator 4, proCasp7 act -11, GAA30 counter 31* and FXN GAA850 conf 21*.
`O=S(=O)(c1cccs1)N1CCN(c2ccccc2Cl)CC1` gave procasp3 activ 2, GAA850 FXN act 3, Calb FLC 7, Neddylation inh -6, HIF activator 0 and proCasp7 act -3.
`Cc1ccc(NC(=O)c2oc3ccccc3c2NC(=O)C2CCCO2)cc1C` (stereo not drawn) gave procasp3 activ 1, GAA850 FXN act 8.0*, Calb FLC 2, Neddylation inh 23, HIF activator 2, proCasp7 act 1, GAA30 counter 106* and FXN GAA850 conf 38*.
Screening Cc1cc(Cl)n2c(nc3cc(F)c(F)cc32)c1C#N returned GAA850 FXN act 15*, Calb FLC -6, HIF activator 9.5*, GAA30 counter -51 and FXN GAA850 conf 29*.
For CC(C)CCOP(=O)(c1ccc(N(C)C)cc1)C(O)c1ccccc1 (stereo not drawn) the results were procasp3 activ -6, GAA850 FXN act 8.2*, Calb FLC 11, HIF activator 0, proCasp7 act 1, GAA30 counter 7 and FXN GAA850 conf 5.
O=C(c1cc(-c2ccncc2)nc2ccccc12)N1CCCC(C(F)(F)F)C1 (stereo not drawn) was read as GAA850 FXN act 0 and Neddylation inh -16.
For CCOc1ccc2nc(SCC#N)c(C#N)cc2c1 the results were procasp3 activ 0, GAA850 FXN act 8.2*, Calb FLC 4, Neddylation inh -262, HIF activator 1, proCasp7 act -4, GAA30 counter 108* and FXN GAA850 conf 32*.
`Cc1ccnc(Nc2nc(-c3ccc(O)c(O)c3)cs2)c1` gave procasp3 activ -12, GAA850 FXN act 17*, Calb FLC 35, Neddylation inh -3, HIF activator 2, proCasp7 act -23, GAA30 counter 91* and FXN GAA850 conf 42*.
`CCOC(=O)C1=C(C)NC(C)=C(C(=O)OCC)C1C(=O)OCC(=O)Nc1ccc(NC(C)=O)cc1` gave GAA850 FXN act -2 and Neddylation inh 36.
COc1ccc(NC(=O)C2(C)CCN2C(=O)Cc2ccc(Cl)cc2Cl)cc1OC (stereo not drawn) was read as GAA850 FXN act 0 and Neddylation inh 0.
For Cc1cccc(C2Nc3ccccc3C(=O)N2c2ccccc2)n1 (stereo not drawn) the results were procasp3 activ -2, GAA850 FXN act -1, Calb FLC 10, HIF activator 0 and proCasp7 act -5.
`CCN(CC)C(=O)c1sc2nc(-c3ccc(OC)cc3)cn2c1C` gave procasp3 activ -6, GAA850 FXN act 9.8*, Calb FLC -3, Neddylation inh 0, HIF activator 3, proCasp7 act 13, GAA30 counter 125* and FXN GAA850 conf 41*.
Screening CC(C)C[C@H]1CN([C@@H](Cc2ccc(O)cc2)CN2CCC[C@H]2CN2C(=O)C(=O)NC[C@@H]2Cc2ccc(O)cc2)C(=O)C(=O)N1CCc1ccccc1 returned Neddylation inh -6.
For O=C1[C@H]2[C@@H](c3ccc(F)cc3)N3C(=O)N(c4cccc(F)c4)C(=O)[C@@]3(Cc3ccc(Cl)cc3)[C@H]2C(=O)N1C1CCCCC1 the results were procasp3 activ 0, GAA850 FXN act 12*, Calb FLC 0, Neddylation inh -17, HIF activator 0, proCasp7 act -5, GAA30 counter 20 and FXN GAA850 conf 11*.
